Experimental data taken from ChEMBL document CHEMBL1138329, “Pharmacokinetic/pharmacodynamic model-guided identification of hypoxia-selective 1,2,4-benzotriazine 1,4-dioxides with antitumor activity: the role of extravascular transport” (J Med Chem, 2007).

Key:
HT-29 [1] = assay: Ratio of IC50 for HT29 cells under oxic conditions to hypoxic conditions after 4 hrs; type: functional, Homo sapiens
HT-29 [2] = assay: Cytotoxicity against human HT29 cells under hypoxic conditions after 4 hrs; type: functional, cell-based; settings: HT-29, 4 h
SiHa [3] = assay: Cytotoxicity against human SiHa cells under hypoxic conditions after 4 hrs; type: functional, cell-based
[4] = Solubility in culture medium in presence of 5% fetal calf serum; type: physicochemical; settings: culture medium with 5% fetal calf serum
HT-29 [5] = assay: Effect on human HT29 cells under hypoxic conditions assessed as drug level causing 10% clonogenic survival; type: functional
Summary of the method: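 HT29 suspensions (1 or 2 × 10^6 cells/mL) in serum-free medium were stirred under 5% CO2/95% N2 for 90 min. Drug was added from deoxygenated DMSO stock at a level giving about 10% survival at 1 h, and samples were taken up to 3 h. Clonogenic survival (14 days, methylene blue) was fitted with the HPLC concentration–time data, and the 10% survival exposure was interpolated.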

SiHa [6] = assay: Ratio of IC50 for SiHa cells under oxic conditions to hypoxic conditions after 4 hrs; type: functional, Homo sapiens
HT-29 [7] = assay: Diffusion coefficient, D in HT29 multicellular layers; type: ADME, cell-based; settings: human
Summary of the method: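 HT29 multicellular layers were grown 3 days on collagen-coated Teflon membranes, equilibrated 60 min under 95% O2/5% CO2 at 37 °C, then placed in a diffusion chamber. Donor and receiver were sampled up to 5 h and assayed by HPLC. D came from fitting both profiles to a Fickian model with membrane and MCL in series, corrected by support-only Ds.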

[8] = Half life in CD1 mouse at 316 umol/kg, ip; type: ADME, organism-based; settings: in vivo
Summary of the method: (§1)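 Single i.p. dose to CD-1 homozygous nude mice, drug as HCl salt in 0.9% saline, 5% DMSO/saline or lactate buffer (pH 4.0). Plasma total drug measured by HPLC at 75 or 100% of MTD (MTD from 1.33-fold dose steps, 6 mice). Noncompartmental analysis gave AUC, Cmax and t1/2.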

[9] = Cmax in CD1 mouse at 316 umol/kg, ip; type: ADME, organism-based; design: dose 316 umol/kg, route intraperitoneal; settings: in vivo; summary of the method: as §1
Mus musculus = assay: Toxicity in ip dosed CD1 mouse; type: organism-based; settings: in vivo
Summary of the method: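 MTD in CD-1 homozygous nude mice after single i.p. doses (HCl salts in saline, 5% DMSO/saline or lactate buffer pH 4.0), escalated in 1.33-fold increments. MTD taken as the highest dose causing no death, no body weight loss >15% and no other severe morbidity in any of 6 mice.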

[10] = AUC in CD1 mouse at 316 umol/kg, ip; type: ADME, organism-based; settings: plasma; summary of the method: as §1

SMILES	Ratio IC50 (HT-29 [1])	IC50 (HT-29 [2]) [nM]	IC50 (SiHa [3]) [nM]	solubility [4] [mM]	Activity (HT-29 [5]) [µM·h]	Ratio IC50 (SiHa [6])	D (HT-29 [7]) [cm²/s]	half-life [8] [min]	Cmax [9] [µM]	MTD (Mus musculus) [µmol/kg]	AUC [10] [µM·h]
CCN(CC)CCNc1n[n+]([O-])c2ccc(C(C)(C)C)cc2[n+]1[O-]	37	4300	900	> 48	33.1	90					
CC1CCCC(C)N1CCNc1n[n+]([O-])c2ccccc2[n+]1[O-] (stereo not drawn)	15	2200	900	48	5.7	41	6.81e-07				
CCN(CC)CCNc1n[n+]([O-])c2ccc(C)cc2[n+]1[O-]	51	1000	300	> 49	8.3	35					
CCCN(CCC)CCNc1n[n+]([O-])c2ccc(C(C)(C)C)cc2[n+]1[O-]	18	8300	3800	32	66.6	35	1.75e-06				
COc1ccc2c(c1)[n+]([O-])c(NCCN1CCOCC1)n[n+]2[O-]	>39	103000	40900	48		70					
CC(C)c1ccc2c(c1)[n+]([O-])c(NCCN(C)C)n[n+]2[O-]	120	1900	1100	42	11.6	104					
CC(C)c1ccc2c(c1)[n+]([O-])c(NCCN1CCCCC1)n[n+]2[O-]	41	2700	1100	18	15.2	65					
CC(C)(C)c1ccc2c(c1)[n+]([O-])c(NCCN1CCCCC1)n[n+]2[O-]	31	4000	600	28	30.3	121	1.5e-06				
CCc1ccc2c(c1)[n+]([O-])c(NCCN(C)C)n[n+]2[O-]	116	1300	500	> 49	6.2	186		12.7	21.6	421	13.2
COc1ccc2c(c1)[n+]([O-])c(NCCN1CCCCC1)n[n+]2[O-]	24	10800	3000	45	38.9	65		24.6	26.7	421	20.2
COc1ccc2c(c1)[n+]([O-])c(NCCN1C(C)CCCC1C)n[n+]2[O-] (stereo not drawn)	34	3900	1000	29	26.1	121					
COc1ccc2c(c1)[n+]([O-])c(NCCCN1CCOCC1)n[n+]2[O-]	>8	22000	10200	> 44	149.7	447					
COc1ccc2c(c1)[n+]([O-])c(NCCCN1CCC(C#N)C1)n[n+]2[O-] (stereo not drawn)	41	40600	31900	47	211.4	36					
CCCN(CCC)CCNc1n[n+]([O-])c2ccc(Cl)cc2[n+]1[O-]	9	600	300	0.6		21					
CC(C)(C)c1ccc2c(c1)[n+]([O-])c(NCCN1CCOCC1)n[n+]2[O-]	13	61200	10900	1.8		55					
